Data from ChEMBL document CHEMBL4350998, “Design, synthesis, and structure-activity relationship studies of l-amino alcohol derivatives as broad-spectrum antifungal agents” (Eur J Med Chem, 2019).

Assays:
Candida tropicalis = test: Antifungal activity against Candida tropicalis CGMCC 2.3739 assessed as inhibition of visible microbial growth by NCCLS protocol based method; type: functional
Summary of the method: (§1)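 Compounds dissolved in DMSO and serially diluted into growth medium. MIC was read as the lowest concentration that inhibited visible fungal growth.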

Candida albicans [1] = test: Antifungal activity against Candida albicans CPCC 400523 assessed as inhibition of visible microbial growth by NCCLS protocol based method; type: functional
Aspergillus fumigatus = test: Antifungal activity against Aspergillus fumigatus CGMCC 3.7795 assessed as inhibition of visible microbial growth by NCCLS protocol based method; type: functional; summary of the method: as §1
Cryptococcus neoformans = test: Antifungal activity against Cryptococcus neoformans CGMCC 2.3161 assessed as inhibition of visible microbial growth by NCCLS protocol based method; type: functional; summary of the method: as §1
Candida albicans [2] = test: Antifungal activity against Candida albicans ATCC SC5314 assessed as inhibition of visible microbial growth by NCCLS protocol based method; type: functional; summary of the method: as §1
Candida albicans [3] = test: Antifungal activity against fluconazole-resistant Candida albicans Strain CaR assessed as inhibition of visible microbial growth by NCCLS protocol based method; type: functional
Summary of the method: (§2)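 Broth dilution MIC against clinical fluconazole-resistant C. albicans isolates from AIDS patients. Compounds dissolved in DMSO and serially diluted into growth medium. MIC was taken as the lowest concentration that inhibits visible fungal growth. Fluconazole and itraconazole served as positive controls.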

Candida albicans [4] = test: Antifungal activity against fluconazole-resistant Candida albicans Strain 17# assessed as inhibition of visible microbial growth by NCCLS protocol based method; type: functional; summary of the method: as §2
[5] = Cytotoxicity in human A549 cells assessed as reduction in cell viability at 0.08 uM/L incubated for 24 hrs by MTT assay relative to control; type: cell-based; conditions: read-out: INH
Summary of the method: (§3)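 A549 cells were seeded at 3000 cells/well and preincubated for 16 h at 37 °C, 5% CO2. Medium was then replaced with fresh medium holding compound (DMSO stock diluted to final 0.08, 0.4, 2.0, 10 or 50 μM/L). Exposure lasted 24 h at 37 °C, 5% CO2, followed by MTT for 4 h and absorbance at 490 nm. Results are given as % inhibition.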

[6] = Cytotoxicity in human A549 cells assessed as reduction in cell viability at 0.40 uM/L incubated for 24 hrs by MTT assay relative to control; type: cell-based; conditions: read-out: INH; summary of the method: as §3
[7] = Cytotoxicity in human A549 cells assessed as reduction in cell viability at 2 uM/L incubated for 24 hrs by MTT assay relative to control; type: cell-based; conditions: read-out: INH; summary of the method: as §3
[8] = Cytotoxicity in human A549 cells assessed as reduction in cell viability at 10 uM/L incubated for 24 hrs by MTT assay relative to control; type: cell-based; conditions: read-out: INH; summary of the method: as §3
[9] = Cytotoxicity in human A549 cells assessed as reduction in cell viability at 50 uM/L incubated for 24 hrs by MTT assay relative to control; type: cell-based; conditions: read-out: INH; summary of the method: as §3
[10] = Stability in human plasma assessed as parent compound remaining at 100 uM after 60 mins LC/MS/MS analysis relative to control; type: ADME, cell-free; conditions: read-out: Stability
Summary of the method: (§4)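 Thawed human plasma was cleared at 4000 rpm and spiked from a 100 μM dosing solution to a final 2 μM, in duplicate, at 37 °C. Propantheline served as positive control. Sampling at 0, 10, 30, 60 and 120 min into ACN/MeOH stop solution with tolbutamide and labetalol internal standards. After centrifugation, supernatant was diluted with water and run by LC/MS/MS. % remaining was taken from the analyte/IS peak-area ratio, with no standard curve.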

[11] = Stability in human plasma assessed as parent compound remaining at 100 uM after 120 mins LC/MS/MS analysis relative to control; type: ADME, cell-free; conditions: read-out: Stability; summary of the method: as §4

SMILES | MIC (Candida tropicalis) [µg/mL] | MIC (Candida albicans [1]) [µg/mL] | MIC (Aspergillus fumigatus) [µg/mL] | MIC (Cryptococcus neoformans) [µg/mL] | MIC (Candida albicans [2]) [µg/mL] | MIC (Candida albicans [3]) [µg/mL] | MIC (Candida albicans [4]) [µg/mL] | cytotoxicity at 24 h, 0.08 µM [5] [%] | cytotoxicity at 24 h, 0.4 µM [6] [%] | cytotoxicity at 24 h, 2 µM [7] [%] | cytotoxicity at 24 h, 10 µM [8] [%] | cytotoxicity at 24 h, 50 µM [9] [%] | remaining at 1 h, 100 µM [10] [%] | remaining at 2 h, 100 µM [11] [%]
CC[C@H](C)[C@@H](Cn1ccnc1)NC(=O)c1ccc(-c2ccccc2)cc1C | 0.5 | 1 | > 64 | > 64 | 0.25 | – | – | – | – | – | – | – | – | –
CC[C@H](C)[C@@H](Cn1ccnc1)NC(=O)c1ccc(-c2cccc(F)c2)cc1 | 0.06 | 0.125 | > 64 | 2 | < 0.03 | – | – | – | – | – | – | – | – | –
CC[C@H](C)[C@@H](Cn1ccnc1)NC(=O)c1ccc(-c2ccccc2)c(Cl)c1 | 0.25 | 4 | > 64 | 4 | 0.5 | – | – | – | – | – | – | – | – | –
CC[C@H](C)[C@@H](Cn1ccnc1)NC(=O)c1ccc(-c2cccc(F)c2)cc1F | < 0.03 | 0.06 | 4 | 4 | < 0.03 | – | – | – | – | – | – | – | – | –
CC[C@@H](Cn1ccnc1)NC(=O)c1ccc(-c2ccccc2)cc1 | 0.125 | 0.25 | 4 | 16 | < 0.06 | – | – | – | – | – | – | – | – | –
CC(C)[C@@H](Cn1ccnc1)NC(=O)c1ccc(-c2ccccc2)cc1F | < 0.03 | 0.06 | 1 | 2 | < 0.03 | 32 | 4 | – | – | – | – | – | – | –
CC(C)[C@@H](Cn1ccnc1)NC(=O)c1ccc(-c2cccc(F)c2)cc1 | 0.06 | 0.06 | > 64 | 2 | < 0.03 | – | – | – | – | – | – | – | – | –
O=C(N[C@@H](Cc1ccccc1)Cn1ccnc1)c1ccc(-c2ccccc2)c(F)c1 | < 0.03 | 0.06 | > 64 | 0.5 | < 0.03 | – | – | – | – | – | – | – | – | –
CC[C@H](C)[C@@H](Cn1cncn1)NC(=O)c1ccc(-c2ccccc2)cc1F | 0.25 | 0.25 | 2 | > 64 | 0.125 | – | – | – | – | – | – | – | – | –
CC[C@H](C)[C@@H](Cn1ccnc1)NC(=O)c1ccc(-c2ccc(F)cc2)cc1 | 0.125 | 0.25 | > 64 | 1 | 0.125 | – | – | – | – | – | – | – | – | –
CC[C@H](C)[C@@H](Cn1ccnc1)NC(=O)c1ccc(-c2ccccc2)c(F)c1 | 0.06 | 0.06 | > 64 | 2 | < 0.03 | – | – | – | – | – | – | – | – | –
CC[C@H](C)[C@@H](Cn1ccnc1)NC(=O)c1ccc(-c2ccccc2)cc1 | < 0.03 | < 0.03 | > 64 | 0.5 | < 0.03 | – | – | – | – | – | – | – | – | –
CCC(C)n1ncn(-c2ccc(N3CCN(c4ccc(OCC5COC(Cn6cncn6)(c6ccc(Cl)cc6Cl)O5)cc4)CC3)cc2)c1=O (stereo not drawn) [ITRACONAZOLE] | < 0.03 | < 0.03 | < 0.125 | < 0.125 | < 0.03 | – | – | – | – | – | – | – | – | –
CC(C)C[C@@H](Cn1ccnc1)NC(=O)c1ccc(-c2ccccc2)cc1 | < 0.03 | < 0.03 | > 64 | 1 | < 0.03 | – | – | – | – | – | – | – | – | –
O=C(N[C@@H](Cc1ccccc1)Cn1ccnc1)c1ccc(-c2ccccc2)cc1F | < 0.03 | 0.06 | > 64 | > 64 | < 0.03 | – | – | – | – | – | – | – | – | –
CC[C@H](C)[C@@H](Cn1ccnc1)NC(=O)c1ccc(-c2ccc(F)cc2)cc1F | 0.125 | 0.25 | 8 | 4 | 0.125 | – | – | – | – | – | – | – | – | –

SMILES | MIC (Candida tropicalis) [µg/mL] | MIC (Candida albicans [1]) [µg/mL] | MIC (Aspergillus fumigatus) [µg/mL] | MIC (Cryptococcus neoformans) [µg/mL] | MIC (Candida albicans [2]) [µg/mL] | MIC (Candida albicans [3]) [µg/mL] | MIC (Candida albicans [4]) [µg/mL] | cytotoxicity at 24 h, 0.08 µM [5] [%] | cytotoxicity at 24 h, 0.4 µM [6] [%] | cytotoxicity at 24 h, 2 µM [7] [%] | cytotoxicity at 24 h, 10 µM [8] [%] | cytotoxicity at 24 h, 50 µM [9] [%] | remaining at 1 h, 100 µM [10] [%] | remaining at 2 h, 100 µM [11] [%]
CC(C)[C@@H](Cn1ccnc1)NC(=O)c1ccc(-c2ccccc2)cc1 | < 0.03 | 0.06 | 8 | 1 | < 0.03 | – | – | – | – | – | – | – | – | –
CC(C)[C@@H](Cn1ccnc1)NC(=O)c1ccc(-c2ccc(F)cc2)cc1 | 0.25 | 0.5 | 32 | 1 | 0.25 | – | – | – | – | – | – | – | – | –
CC[C@H](C)[C@@H](Cn1ccnc1)NC(=O)c1ccc(-c2ccccc2)cc1OC | 0.125 | 1 | > 64 | > 64 | 0.25 | – | – | – | – | – | – | – | – | –
C[C@@H](Cn1ccnc1)NC(=O)c1ccc(-c2ccccc2)cc1 | 0.25 | 4 | 1 | > 64 | 0.5 | – | – | – | – | – | – | – | – | –
CC(C)[C@@H](Cn1ccnc1)NC(=O)c1ccc(-c2ccccc2F)cc1 | 0.06 | 0.06 | > 64 | 1 | < 0.03 | – | – | – | – | – | – | – | – | –
CC(C)C[C@@H](Cn1ccnc1)NC(=O)c1ccc(-c2ccccc2)c(F)c1 | < 0.03 | 0.06 | > 64 | 4 | < 0.03 | – | – | – | – | – | – | – | – | –
CC[C@H](C)[C@@H](Cn1ccnc1)NC(=O)c1ccc(-c2ccccc2)cc1F | < 0.03 | < 0.03 | 2 | 1 | < 0.03 | 4 | 2 | 1.2 | 1 | 1.2 | 3.1 | 14 | 113 | 86.3
CC[C@H](C)[C@@H](Cn1ccnc1)NC(=O)c1ccc(-c2ccccc2)cc1Cl | 0.125 | 0.25 | > 64 | > 64 | 0.06 | – | – | – | – | – | – | – | – | –
CC(C)[C@H](Cn1ccnc1)NC(=O)c1ccc(-c2ccccc2)cc1 | 8 | > 16 | > 64 | > 64 | > 16 | – | – | – | – | – | – | – | – | –
CC[C@H](C)[C@@H](Cn1ccnc1)NC(=O)c1ccc(-c2ccccc2)c(C)c1 | 2 | > 16 | > 64 | > 64 | > 16 | – | – | – | – | – | – | – | – | –
O=C(N[C@@H](Cc1ccccc1)Cn1ccnc1)c1ccc(-c2ccccc2)cc1 | < 0.03 | 0.125 | > 64 | 0.25 | < 0.03 | – | – | – | – | – | – | – | – | –
CC(C)[C@@H](Cn1ccnc1)NC(=O)c1ccc(-c2ccccc2)c(F)c1 | 0.06 | 0.06 | > 64 | 2 | < 0.03 | – | – | – | – | – | – | – | – | –
CC(C)C[C@@H](Cn1ccnc1)NC(=O)c1ccc(-c2ccccc2)cc1F | < 0.03 | 0.06 | 2 | 2 | < 0.03 | 4 | 1 | – | – | – | – | – | – | –
CCC[C@@H](Cn1ccnc1)NC(=O)c1ccc(-c2ccccc2)cc1 | < 0.03 | 0.06 | 4 | 2 | < 0.03 | – | – | – | – | – | – | – | – | –
C[C@@H](c1ncncc1F)[C@](O)(Cn1cncn1)c1ccc(F)cc1F [VORICONAZOLE] | – | – | – | – | – | – | – | 17.1 | 20.3 | 25.5 | 32 | 36.7 | – | –
CC[C@H](C)[C@@H](Cn1ccnc1)NC(=O)c1ccc(-c2ccccc2F)cc1 | 0.06 | 0.06 | > 64 | 1 | < 0.03 | – | – | – | – | – | – | – | – | –
